Data set [1] in a line: folding enthalpy; higher = less favourable; fluorescence melt of hairpins on a sequencing array, two-state fit. To be noted: sodium 0.088 M. A digest of the protocol: (§1)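 Cy3 fluorescence of library hairpins on a sequenced MiSeq flow cell, with annealed Cy3 and quencher oligos, was imaged in 50 mM Na-HEPES pH 8.0, 25 mM NaCl in 2.5 °C steps up to 60 °C. Signals were normalised to pre-quench Cy3 and to control variants. Melting temperature and folding enthalpy came from bootstrapped two-state fits, inverse-variance combined over four replicates. Fitted temperatures were raised by 9.35 °C to match UV melts.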

Data set [2] can be described thus: melting temperature; fluorescence melt of hairpins on a sequencing array, two-state fit, raised by 9.35 °C to match UV melts. The conditions noted are these: sodium 0.088 M. A digest of the protocol: as §1

From the array DNA melting data of Ke et al. (doi:10.1101/2024.01.08.574731) come the findings set out here.

In the case of GCCCTCCGAAAGGACGGC (((.(((....))).))), in data set [1], the folding enthalpy was -40.7 kcal/mol. Further, in data set [2], the Tm was found to be 50.4 °C.
Turning to GCCCTCGAAAGAGCTGGC ((((((....)))..))), the folding enthalpy in data set [1] is -24.7 kcal/mol. For the same sequence, the Tm in data set [2] is 42.3 °C.
GCCCTCGAAAGAGGAGGC ((((((....)))..))): the folding enthalpy in data set [1] was -17 kcal/mol. In data set [2], the Tm came to 51.9 °C.
GCCCTCGAAAGAGTCGGC ((((((....)))..))): in data set [1], the folding enthalpy was -24.1 kcal/mol. The Tm in data set [2] was determined as 40.9 °C.
With GCCCTCGGAAACGAAGGC (((.(((....))).))), the folding enthalpy in data set [1] was -34.1 kcal/mol. The Tm in data set [2] was 46.6 °C.
As to GCCCTCTCGAAAGAGGGC (((..(((....)))))), the folding enthalpy in data set [1] was -40.5 kcal/mol. Further, the Tm in data set [2] was 68.1 °C.
For the sequence GCCCTGCGAAAGCAAGGC (((.(((....))).))), the folding enthalpy in data set [1] is -33.9 kcal/mol. Besides, the Tm in data set [2] was 55.7 °C.
In the same order, the values of GCCCTGCGAAAGCACCGC ((..(((....)))..)) are -7.84 kcal/mol and 32.4 °C.
For GCCCTGCGAAAGCCCGGC (((..((....))..))), in data set [1], the folding enthalpy is -23 kcal/mol. In data set [2], the Tm amounted to 39.1 °C.
Take GCCCTGCGAAAGCGCGGC (((..((....))..))): the folding enthalpy in data set [1] was -21.5 kcal/mol. Further, the Tm in data set [2] is 54.5 °C.
In the same order, the values of GCCCTGGGAAACCAAGGC (((.(((....))).))) are -30.1 kcal/mol and 44.8 °C.
With GCCCTTCCGAAAGGAGGC (((..(((....)))))), the folding enthalpy in data set [1] is -17.7 kcal/mol. The Tm in data set [2] was 41.1 °C.
In the same order, the values of GCCCTTCGAAAGAACGGC (((.(((....))).))) are -29.7 kcal/mol and 42.2 °C.
For the sequence GCCCTTGGAAACAAGAGC ((.((((....)))).)), the folding enthalpy in data set [1] was -21.4 kcal/mol. In addition, the Tm in data set [2] was 37.6 °C.
Consider GCCCTTGGAAACAGGGGC ((((.((....)).)))), for which the folding enthalpy in data set [1] is -41.4 kcal/mol. Further, the Tm in data set [2] is 54.4 °C.
As to GCCGAACGAAAGTTAGGC (((.(((....))).))), in data set [1], the folding enthalpy is -36.2 kcal/mol. The Tm in data set [2] came to 60.9 °C.
Take GCCGAAGGAAACTTCGAC (.(((((....))))).): the folding enthalpy in data set [1] was -19.8 kcal/mol. The Tm in data set [2] was 41 °C.
With GCCGACCGAAAGGTAGGC (((.(((....))).))), the folding enthalpy in data set [1] was -37.5 kcal/mol. Also, the Tm in data set [2] came out at 69.3 °C.
As to GCCGACGAAAGTCCTGGC ((((((....)))..))), the folding enthalpy in data set [1] is -20.2 kcal/mol. Moreover, in data set [2], the Tm came to 45.1 °C.
As for GCCGACGAAAGTCTTGGC ((((((....)))..))), the folding enthalpy in data set [1] is -23.2 kcal/mol. For the same sequence, the Tm in data set [2] was 48.1 °C.
Consider GCCGACGCGAAAGCGGGC (((..(((....)))))), for which the folding enthalpy in data set [1] is -18.1 kcal/mol. In data set [2], the Tm was determined as 65.9 °C.
In the same order, the values of GCCGAGACGAAAGTCGGC (((..(((....)))))) are -28.4 kcal/mol and 61.8 °C.
GCCGAGCGAAAGCCCAGC ((.(.((....)).).)): the folding enthalpy in data set [1] is -12.4 kcal/mol. The Tm in data set [2] worked out at 35.8 °C.
As to GCCGAGCGAAAGCCGGGC (((..((....))..))), in data set [1], the folding enthalpy is -13.3 kcal/mol. Moreover, in data set [2], the Tm was 67.2 °C.
As for GCCGAGCGAAAGCGCTGC ((.(.((....)).).)), in data set [1], the folding enthalpy was -12.4 kcal/mol. The Tm in data set [2] is 45.6 °C.
Consider GCCGAGCGAAAGCTAAGC ((..(((....)))..)), for which the folding enthalpy in data set [1] is -16.3 kcal/mol. For the same sequence, the Tm in data set [2] amounted to 40 °C.
GCCGAGCGAAAGCTACGC ((..(((....)))..)): the folding enthalpy in data set [1] was -12.1 kcal/mol. Besides, in data set [2], the Tm was 45.8 °C.
Consider GCCGAGCGAAAGCTCAGC ((.((((....)))).)), for which, in data set [1], the folding enthalpy is -18.1 kcal/mol. Besides, the Tm in data set [2] amounted to 58 °C.
As for GCCGAGCGAAAGCTCTGC ((.((((....)))).)), the folding enthalpy in data set [1] is -28.5 kcal/mol. Further, the Tm in data set [2] was 58.7 °C.
In the same order, the values of GCCGAGCGAAAGCTTCGC ((..(((....)))..)) are -11.3 kcal/mol and 49.2 °C.
In the same order, the values of GCCGAGCGAAAGCTTTGC ((..(((....)))..)) are -12.6 kcal/mol and 39.1 °C.
Take GCCGAGTCGAAAGACGGC (((..(((....)))))): in data set [1], the folding enthalpy was -21.2 kcal/mol. Also, in data set [2], the Tm stood at 56.6 °C.
In the same order, the values of GCCGATGGAAACGTTGGC (((.(.(....).).))) are -25.5 kcal/mol and 43 °C.
In the case of GCCGCAGGAAACTACGGC ((((.((....)).)))), the folding enthalpy in data set [1] is -32.5 kcal/mol. For the same sequence, in data set [2], the Tm was 50.8 °C.
In the same order, the values of GCCGCATCGAAAGATGGC (((..(((....)))))) are -11.4 kcal/mol and 46.9 °C.
Turning to GCCGCCACGAAAGTGGGC (((..(((....)))))), the folding enthalpy in data set [1] was -8.39 kcal/mol. Besides, the Tm in data set [2] worked out at 54.6 °C.
GCCGCCGAAAGGCCTGGC ((((((....)))..))): in data set [1], the folding enthalpy was -16 kcal/mol. Also, the Tm in data set [2] turned out to be 51 °C.
Take GCCGCCGAAAGGCTTGGC ((((((....)))..))): the folding enthalpy in data set [1] is -21 kcal/mol. Also, in data set [2], the Tm worked out at 54.5 °C.
In the same order, the values of GCCGCCGGAAACAGCGGC (((((.(....).))))) are -37.4 kcal/mol and 66.4 °C.
As for GCCGCGCGAAAGCCAGGC (((..((....))..))), the folding enthalpy in data set [1] was -27.8 kcal/mol. In addition, the Tm in data set [2] was determined as 62 °C.
In the case of GCCGCGCGAAAGCCGGGC (((..((....))..))), the folding enthalpy in data set [1] was -18.5 kcal/mol. In addition, in data set [2], the Tm was 68.2 °C.
GCCGCGCGAAAGCGAAGC ((..(((....)))..)): the folding enthalpy in data set [1] was -12.9 kcal/mol. Moreover, the Tm in data set [2] was found to be 46 °C.
In the same order, the values of GCCGCGCGAAAGCTTGGC (((..((....))..))) are -22.7 kcal/mol and 55.1 °C.
For the sequence GCCGCGGCGAAAGCCGGC (((..(((....)))))), in data set [1], the folding enthalpy is -7.85 kcal/mol. In data set [2], the Tm worked out at 68.6 °C.
In the same order, the values of GCCGCTCGAAAGAGAGGC (((.(((....))).))) are -40 kcal/mol and 67.1 °C.
On to GCCGCTGGAAACAGCAGC ((.((((....)))).)), for which, in data set [1], the folding enthalpy was -20.1 kcal/mol. Besides, the Tm in data set [2] stood at 50.1 °C.
As to GCCGCTTCGAAAGAAGGC (((..(((....)))))), the folding enthalpy in data set [1] was -13.2 kcal/mol. Also, the Tm in data set [2] is 49.7 °C.
In the same order, the values of GCCGGAGGAAACTCCGAC (.(((((....))))).) are -13.1 kcal/mol and 49.9 °C.
For GCCGGCACGAAAGTGGGC (((..(((....)))))), in data set [1], the folding enthalpy is -19.2 kcal/mol. In data set [2], the Tm was determined as 51.8 °C.
With GCCGGCCCGAAAGGGGGC (((..(((....)))))), the folding enthalpy in data set [1] is -11.3 kcal/mol. Also, in data set [2], the Tm came to 58.3 °C.
In the same order, the values of GCCGGCGAAAGCCAGGGC ((((((....)))..))) are -18.7 kcal/mol and 63.1 °C.
On to GCCGGCGAAAGCCATGGC ((((((....)))..))), for which the folding enthalpy in data set [1] is -19.9 kcal/mol. Moreover, in data set [2], the Tm was 56.1 °C.
Take GCCGGCGAAAGCCCCGGC ((((((....)))..))): the folding enthalpy in data set [1] is -18.3 kcal/mol. Also, the Tm in data set [2] is 55.2 °C.
Regarding GCCGGCGCGAAAGCGGGC (((..(((....)))))), the folding enthalpy in data set [1] was -14.4 kcal/mol. Further, the Tm in data set [2] is 63 °C.
Take GCCGGGCGAAAGCAAGGC (((..((....))..))): the folding enthalpy in data set [1] was -34 kcal/mol. Besides, the Tm in data set [2] was found to be 68.5 °C.
In the same order, the values of GCCGGGCGAAAGCACAGC ((.(.((....)).).)) are -16.9 kcal/mol and 53.8 °C.
With GCCGGGCGAAAGCACCGC ((.(.((....)).).)), the folding enthalpy in data set [1] was -14.1 kcal/mol. Moreover, the Tm in data set [2] worked out at 49 °C.
On to GCCGGGCGAAAGCGCTGC ((.(.((....)).).)), for which the folding enthalpy in data set [1] is -20.3 kcal/mol. Besides, in data set [2], the Tm turned out to be 43 °C.
In the same order, the values of GCCGGGCGAAAGCTCAGC ((.(.((....)).).)) are -16.9 kcal/mol and 44.4 °C.
In the same order, the values of GCCGGGGGAAACCTCGGC ((((.((....)).)))) are -37.9 kcal/mol and 66.7 °C.
In the same order, the values of GCCGGTGGAAACACCAGC ((.((((....)))).)) are -21.5 kcal/mol and 48.4 °C.
With GCCGGTGGAAACACTGGC (((.(((....))).))), the folding enthalpy in data set [1] is -41.5 kcal/mol. Also, the Tm in data set [2] worked out at 60 °C.
GCCGTAGAAATACGGC ((((((....)))))): the folding enthalpy in data set [1] was -42.4 kcal/mol. Further, the Tm in data set [2] stood at 64 °C.
In the same order, the values of GCCGTAGGAAACTATGGC (((.(((....))).))) are -34 kcal/mol and 51.3 °C.
In the same order, the values of GCCGTCCCGAAAGGGGGC (((..(((....)))))) are -17 kcal/mol and 49.4 °C.
Consider GCCGTCGAAAGACGTGGC ((((((....)))..))), for which the folding enthalpy in data set [1] is -14.1 kcal/mol. In addition, the Tm in data set [2] was determined as 58.8 °C.
As for GCCGTCGAAAGACTAGGC ((((((....)))..))), the folding enthalpy in data set [1] is -35.5 kcal/mol. Further, in data set [2], the Tm came to 52.8 °C.
Turning to GCCGTCGGAAACGACGAC (.(((((....))))).), in data set [1], the folding enthalpy is -13.3 kcal/mol. For the same sequence, the Tm in data set [2] came to 54.8 °C.
Take GCCGTCGGAAACGGTGGC (((..((....))..))): the folding enthalpy in data set [1] was -22 kcal/mol. Also, the Tm in data set [2] turned out to be 51.3 °C.
On to GCCGTGCGAAAGCAAAGC ((..(((....)))..)), for which, in data set [1], the folding enthalpy was -9.19 kcal/mol. In addition, in data set [2], the Tm came out at 40.4 °C.
Consider GCCGTGCGAAAGCGCAGC ((.(.((....)).).)), for which the folding enthalpy in data set [1] is -13 kcal/mol. Further, in data set [2], the Tm was determined as 49.1 °C.
For the sequence GCCGTGCGAAAGCTGGGC (((..((....))..))), the folding enthalpy in data set [1] is -19.9 kcal/mol. In addition, the Tm in data set [2] came to 59.5 °C.
In the same order, the values of GCCGTGGCGAAAGCCGGC (((..(((....)))))) are -21.4 kcal/mol and 62.8 °C.
